pIC50: −log10 of the molar value.

Data set [1] deals with Cytochrome P450 3A4 (Homo sapiens, UniProt P08684). In words: Inhibition of CYP3A4. Format: ADME.
The target in data set [2] is T1, Cytochrome P450 1A2 (Homo sapiens, UniProt P05177).
T1 sequence (P05177 whole entry): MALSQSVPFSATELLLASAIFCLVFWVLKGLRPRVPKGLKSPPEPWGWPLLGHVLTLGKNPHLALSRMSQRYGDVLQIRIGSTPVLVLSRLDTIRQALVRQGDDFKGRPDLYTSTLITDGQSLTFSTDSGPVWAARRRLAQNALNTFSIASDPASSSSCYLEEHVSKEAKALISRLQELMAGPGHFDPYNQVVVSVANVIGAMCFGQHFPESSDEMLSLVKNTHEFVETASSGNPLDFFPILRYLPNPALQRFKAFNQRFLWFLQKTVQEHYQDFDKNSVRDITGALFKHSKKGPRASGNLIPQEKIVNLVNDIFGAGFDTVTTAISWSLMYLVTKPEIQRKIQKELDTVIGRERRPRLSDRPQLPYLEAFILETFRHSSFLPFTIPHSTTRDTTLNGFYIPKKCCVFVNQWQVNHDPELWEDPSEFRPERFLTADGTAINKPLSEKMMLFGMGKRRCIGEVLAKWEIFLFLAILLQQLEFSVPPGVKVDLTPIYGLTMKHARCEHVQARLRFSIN
In words: Inhibition of CYP1A2. Format: ADME.

For data set [3], the species on record is Rattus norvegicus. Conditions: Sprague-Dawley, Plasma, 1 mg/kg; call rule not given here.
Data set [4] has as its system Rattus norvegicus. In words: Inhibition of DPP-4 in Sprague-Dawley rat plasma at 10 mg/kg, po administered as single dose measured at 24 hrs post dose. The data set is classed as functional. The procedure, abridged: (§1)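 SD rats received a single oral dose of 1, 3 or 10 mg/kg. Plasma was sampled from 30 min up to 24 h after dosing, and plasma DPP-4 activity was measured as percent inhibition.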

A short description of data set [5]: Clearance in rat. Format: ADME, organism-based. The note with it: in vivo.
The target of data set [6] is Cytochrome P450 2C9 (Homo sapiens, UniProt P11712). In words: Inhibition of CYP2C9. Format: ADME.
Sequence of Cytochrome P450 2C9 (P11712 whole entry): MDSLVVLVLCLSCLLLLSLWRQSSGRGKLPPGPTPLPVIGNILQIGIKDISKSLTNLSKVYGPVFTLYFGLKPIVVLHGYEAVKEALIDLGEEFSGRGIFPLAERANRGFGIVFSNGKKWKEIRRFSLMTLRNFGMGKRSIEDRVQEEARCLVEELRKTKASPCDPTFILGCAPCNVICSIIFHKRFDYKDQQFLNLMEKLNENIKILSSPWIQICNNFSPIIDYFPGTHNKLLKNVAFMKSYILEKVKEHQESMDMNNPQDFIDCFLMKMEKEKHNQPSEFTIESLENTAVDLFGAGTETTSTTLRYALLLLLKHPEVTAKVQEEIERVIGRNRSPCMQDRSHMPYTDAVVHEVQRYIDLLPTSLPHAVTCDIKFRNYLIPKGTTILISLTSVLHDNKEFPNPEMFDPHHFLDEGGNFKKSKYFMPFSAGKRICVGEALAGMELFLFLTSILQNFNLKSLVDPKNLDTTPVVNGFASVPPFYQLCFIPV
Data set [7] concerns Mus musculus. In words: Antidiabetic activity in po dosed C57BL/6J mouse assessed as reduction in glucose AUC administered 30 mins before glucose challenge measured up to 120 mins by oral glucose tolerance test. The data set is classed as functional, organism-based. The procedure, abridged: (§2)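 Oral dosing in C57BL/6J mice at 0.1, 0.3 or 1.0 mg/kg in 0.5% methylcellulose vehicle, followed by a 2 g/kg glucose challenge 30 min post-dose. […] Percent inhibition was calculated from AUC normalized to non-glucose controls. Means ± SEM.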

A short description of data set [8]: Oral bioavailability in rat. Format: ADME, organism-based. The note with it: in vivo.
Data set [9] is described as follows: Half life in rat. Conditions: in vivo. Format: ADME, organism-based.
Data set [10] deals with Rattus norvegicus. In words: Inhibition of DPP-4 in Sprague-Dawley rat plasma at 1 mg/kg, po administered as single dose measured at 24 hrs post dose. Format: functional. Summed up: as §1
In data set [11] the target is Cytochrome P450 2C19 (Homo sapiens, UniProt P33261). In words: Inhibition of CYP2C19. The data set is classed as ADME.
Sequence of Cytochrome P450 2C19 (P33261 whole entry): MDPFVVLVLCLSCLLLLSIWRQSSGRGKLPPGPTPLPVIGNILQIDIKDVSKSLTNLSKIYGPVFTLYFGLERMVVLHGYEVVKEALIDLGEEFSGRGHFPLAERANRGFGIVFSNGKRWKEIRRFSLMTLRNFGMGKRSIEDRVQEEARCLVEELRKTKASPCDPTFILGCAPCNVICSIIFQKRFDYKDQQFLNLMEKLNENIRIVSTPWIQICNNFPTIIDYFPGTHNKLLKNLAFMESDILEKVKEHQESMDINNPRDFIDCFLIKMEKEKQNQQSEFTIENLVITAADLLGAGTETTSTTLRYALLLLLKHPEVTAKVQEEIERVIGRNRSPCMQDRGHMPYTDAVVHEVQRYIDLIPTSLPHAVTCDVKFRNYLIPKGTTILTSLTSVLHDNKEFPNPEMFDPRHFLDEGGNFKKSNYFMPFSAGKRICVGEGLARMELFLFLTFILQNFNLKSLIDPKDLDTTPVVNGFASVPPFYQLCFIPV
Data set [12] relates to Rattus norvegicus. In words: Inhibition of DPP-4 in Sprague-Dawley rat plasma at 3 mg/kg, po administered as single dose measured at 24 hrs post dose. Format: functional. Summed up: as §1
In data set [13] the target is Cytochrome P450 2D6 (Homo sapiens, UniProt P10635). In words: Inhibition of CYP2D6. The data set is classed as ADME.
Sequence of Cytochrome P450 2D6 (P10635 whole entry): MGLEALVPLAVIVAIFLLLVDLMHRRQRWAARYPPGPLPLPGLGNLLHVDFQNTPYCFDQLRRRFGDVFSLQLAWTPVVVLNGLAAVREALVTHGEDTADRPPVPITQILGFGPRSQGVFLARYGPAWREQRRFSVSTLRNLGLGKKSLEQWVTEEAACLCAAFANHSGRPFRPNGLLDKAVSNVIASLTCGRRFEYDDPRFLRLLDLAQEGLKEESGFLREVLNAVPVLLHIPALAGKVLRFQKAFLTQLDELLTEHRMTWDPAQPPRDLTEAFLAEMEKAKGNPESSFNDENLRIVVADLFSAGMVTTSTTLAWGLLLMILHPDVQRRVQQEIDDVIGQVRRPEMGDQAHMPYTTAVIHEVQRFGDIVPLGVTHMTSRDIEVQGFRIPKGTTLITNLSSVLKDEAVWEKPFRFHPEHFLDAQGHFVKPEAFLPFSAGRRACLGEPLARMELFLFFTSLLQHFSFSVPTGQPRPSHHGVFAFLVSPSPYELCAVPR
A short description of data set [14]: Volume of distribution at steady state in rat. The data set is classed as ADME, organism-based. Conditions: in vivo, read-out: Vdss.
Data set [15] concerns Mus musculus. In words: Antidiabetic activity in C57BL/6J mouse assessed as inhibition of blood glucose elevation at 1 mg/kg, po administered 30 mins before glucose challenge by oral glucose tolerance test. The data set is classed as functional. The procedure, abridged: as §2
Data set [16] can be described thus: Half life in human liver microsomes. Format: ADME, Microsome.
Data set [17] deals with Voltage-gated inwardly rectifying potassium channel KCNH2 (Homo sapiens, UniProt Q12809). In words: Inhibition of human ERG by patch clamp method.
Sequence of Voltage-gated inwardly rectifying potassium channel KCNH2 (Q12809 whole entry): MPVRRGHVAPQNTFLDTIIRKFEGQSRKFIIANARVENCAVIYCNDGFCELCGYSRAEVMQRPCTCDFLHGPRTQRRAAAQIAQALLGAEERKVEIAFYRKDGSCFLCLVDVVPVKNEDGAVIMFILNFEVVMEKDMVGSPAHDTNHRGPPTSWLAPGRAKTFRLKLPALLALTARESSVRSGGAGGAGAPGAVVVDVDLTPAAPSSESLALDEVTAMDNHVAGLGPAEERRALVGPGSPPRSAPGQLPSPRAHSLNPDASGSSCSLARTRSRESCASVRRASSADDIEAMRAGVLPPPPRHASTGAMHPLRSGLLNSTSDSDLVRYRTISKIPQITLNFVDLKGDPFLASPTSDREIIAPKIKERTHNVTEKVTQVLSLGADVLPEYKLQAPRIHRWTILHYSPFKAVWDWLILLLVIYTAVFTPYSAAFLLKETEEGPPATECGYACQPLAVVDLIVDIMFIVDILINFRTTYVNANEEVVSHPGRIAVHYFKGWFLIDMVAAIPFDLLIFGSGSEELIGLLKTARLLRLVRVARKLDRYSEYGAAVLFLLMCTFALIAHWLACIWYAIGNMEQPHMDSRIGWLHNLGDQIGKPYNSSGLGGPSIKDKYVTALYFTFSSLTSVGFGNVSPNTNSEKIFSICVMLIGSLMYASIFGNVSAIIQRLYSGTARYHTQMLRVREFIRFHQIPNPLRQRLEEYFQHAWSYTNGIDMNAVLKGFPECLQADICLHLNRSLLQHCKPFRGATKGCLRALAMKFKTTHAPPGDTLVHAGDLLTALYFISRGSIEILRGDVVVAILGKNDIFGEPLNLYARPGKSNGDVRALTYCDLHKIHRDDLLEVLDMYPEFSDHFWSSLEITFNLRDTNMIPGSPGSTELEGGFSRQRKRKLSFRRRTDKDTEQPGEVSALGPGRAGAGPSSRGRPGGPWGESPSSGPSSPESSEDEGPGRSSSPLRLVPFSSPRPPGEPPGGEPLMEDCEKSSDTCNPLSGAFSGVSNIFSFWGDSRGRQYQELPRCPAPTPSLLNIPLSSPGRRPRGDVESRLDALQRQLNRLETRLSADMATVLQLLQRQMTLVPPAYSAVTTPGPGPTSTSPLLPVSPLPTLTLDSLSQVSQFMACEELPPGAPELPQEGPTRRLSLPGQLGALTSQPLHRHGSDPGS

Sequence of Cytochrome P450 3A4 (P08684 whole entry): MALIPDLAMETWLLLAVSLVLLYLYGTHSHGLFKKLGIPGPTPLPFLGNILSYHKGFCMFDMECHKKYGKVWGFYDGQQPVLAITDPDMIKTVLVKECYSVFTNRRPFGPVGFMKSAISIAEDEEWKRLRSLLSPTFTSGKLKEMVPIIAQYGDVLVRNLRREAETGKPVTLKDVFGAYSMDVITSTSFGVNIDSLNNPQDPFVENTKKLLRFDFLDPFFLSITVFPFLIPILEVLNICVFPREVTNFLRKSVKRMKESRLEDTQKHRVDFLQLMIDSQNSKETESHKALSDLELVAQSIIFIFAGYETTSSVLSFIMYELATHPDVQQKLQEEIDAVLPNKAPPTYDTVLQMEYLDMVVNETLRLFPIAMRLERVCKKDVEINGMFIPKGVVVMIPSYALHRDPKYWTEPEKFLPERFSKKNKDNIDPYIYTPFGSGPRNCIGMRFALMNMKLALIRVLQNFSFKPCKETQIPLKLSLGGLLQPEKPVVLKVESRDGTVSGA

For the molecule `COc1ccc(CN2CCN(C(=O)C[C@H](N)Cc3cc(F)c(F)cc3F)CC2=O)cc1`, the pIC50 in data set [1] is 5.97.
Consider `CC(C)(C)OC[C@@H]1C(=O)NCCN1C(=O)C[C@H](N)Cc1cc(F)c(F)cc1F` [EVOGLIPTIN], for which the INH in data set [2], in [6], in data set [1], in data set [11] and in data set [13] was over 50 µM throughout. Also, in [3], the inhibition entry is “Dose-dependent effect”. Moreover, at 10 mg/kg the inhibition in vivo in data set [4] was 87.2%. Also, the clearance in data set [5] came to 60.5 mL/min/kg. For the same molecule, the Activity result in data set [7] was “Dose-dependent effect”. This molecule gave a bioavailability in data set [8] of 74.8%. Besides, the figures for the half-life in data set [9] and in [16] were 6.1 h and over 1.5 h, respectively. Also, the values for the inhibition in vivo at 1 mg/kg in data set [10] and in data set [15] were 72.5% and 63%, respectively. For the same molecule, in data set [12], the inhibition in vivo at 3 mg/kg was found to be 82.9%. For the same molecule, the Vd in data set [14] came out at 12 L/kg. This molecule also had a pIC50 in data set [17] of 4.10.
Consider `N[C@@H](CC(=O)N1CCNC(=O)[C@H]1CO)Cc1cc(F)c(F)cc1F`, for which the “inhibition (INH)” value in [2], in data set [6], in [1], in [11] and in data set [13] was “Not Active” each time.

These data come from ChEMBL document CHEMBL1777686, “Discovery of DA-1229: a potent, long acting dipeptidyl peptidase-4 inhibitor for the treatment of type 2 diabetes” (Bioorg Med Chem Lett, 2011).
